Laboratory results reported in PMC7311271 (Nature chemical biology, 2020).
Blank lines part the entries; values can stand above or below the compound they belong to.

Tests used:
[1] = molecular target: recombinant human G6PD (Homo sapiens, UniProt P11413); experiment: G6PD diaphorase-coupled enzymatic assay; assay type: biochemical
In short: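 Recombinant human G6PD was expressed in E. coli with an N-terminal His6 tag, purified on Ni, thrombin-cleaved and size-excluded. Reactions started with 1 mM G6P at 30 °C, read each minute (ex 530/em 590 nm). RFU/min was normalised to no-compound wells, and IC50 came from a 4-parameter fit.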

[2] = tested on: active CD8+ T cells; experiment: Fatty acid synthesis; assay type: cell-based, mouse; details: 2 h, [U-13C]glucose tracer
[3] = tested on: G6PD cellular activity in HCT116 cells; experiment: Free palmitic acid; assay type: cell-based, human; details: dose response
In short: (§1)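 HCT116 cells were incubated 2 h at 37 °C, 5% CO2 in medium containing [1-2H]-glucose tracer plus increasing doses of the test compound. Read-out was 2H transfer to the NADPH active hydride or to free palmitic acid, measured by LC-MS; dose-response curves, n = 3.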

[4] = tested on: active CD8+ and CD4+ T cells; experiment: Intracellular ROS; assay type: cell-based, mouse; details: 2 h
In short: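 Active mouse T cells were incubated 2 h with increasing test-compound concentrations, then stained with CellROX Green and a viability dye and analysed by flow cytometry.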

[5] = tested on: neutrophils; experiment: NADPH in neutrophils; assay type: cell-based
In short: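 Mouse neutrophils were enriched by negative selection from femur/tibia bone marrow of 8–12 week old mice. Cells were cultured in RPMI with 10% heat-inactivated FBS, 5 mM HEPES and 2 mM EDTA. Metabolites were extracted after 30 min of PMA stimulation and analysed for NADPH by LC-MS.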

[6] = tested on: HCT116 cells; experiment: Metabolomics in wild-type and ΔG6PD HCT116 cells; assay type: cell-based, human; details: 50 μM, 2 h
In short: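 Adherent cells were grown to 80% confluency. Medium containing test compound was added, and cells were held at 37 °C in 5% CO2 for 2 h. Extraction was at −20 °C for ~30 min, after which wells were scraped and extracts centrifuged (16,000 rpm, 15 min, 4 °C). Supernatants were stored at −80 °C and analysed by LC-MS.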

[7] = tested on: CD8+ T cells; experiment: CD8+ T cell proliferation by Cell Trace Violet dilution; assay type: cell-based, mouse; details: day 4 post-activation
In short: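 Naïve CD8+ T cells were isolated from mouse spleen by magnetic bead selection and stained with CellTrace Violet. Cells were kept naïve with IL-7 or stimulated with anti-CD3/anti-CD28 + IL-2, in increasing test-compound concentrations. Cells were refed at days 2 and 3. At day 4, dye dilution was read by flow cytometry with propidium iodide as viability stain; 2 independent experiments.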

[8] = tested on: active CD4+ T cells; experiment: Intracellular cytokines in active CD4+ T cells; assay type: cell-based, mouse; details: PMA + IO, increasing doses
In short: (§2)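 Mouse CD4+ or CD8+ T cells were activated 48 h with plate-bound anti-CD3 (10 µg/ml)/anti-CD28 (5 µg/ml), IL-2 (100 U/mL) and 100 μM alanine, then kept in IL-2 and used at day 4–5. Cells were restimulated 6 h with PMA (20 ng/ml) + ionomycin (1 ug/ml), GolgiStop and increasing test-compound concentrations. After Live/Dead Aqua, CD4/CD8a surface staining, fixation and permeabilisation, IFNγ, TNFα and IL-2 were read by flow cytometry.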

[9] = tested on: mouse neutrophils; experiment: Neutrophil oxidative burst assay; assay type: cell-based; details: PMA 100 nM, 50 μM
In short: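 Mouse bone-marrow neutrophils were plated at 2 × 10^5 cells/well in bicarbonate-free RPMI 1640 on Cell-Tak-coated wells, spun 200 × g for 1 min and rested 1 h at 37 °C. Test compound (50 µM) or vehicle was added just before the run. Oxidative burst was triggered with PMA (100 nM), and rotenone + antimycin A (0.5 µM each) were added at t = 20 min. OCR was measured by extracellular flux analysis; n = 6.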

[10] = tested on: human neutrophils; experiment: Neutrophil oxidative burst assay; assay type: cell-based; details: PMA 100 nM, 50 μM
In short: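 Human neutrophils were plated at 5 × 10^4 cells/well in RPMI 1640 with 0.1% human serum albumin on Cell-Tak-coated wells, spun 200 × g for 1 min and rested 1 h at 37 °C. Test compound (50 µM) or vehicle was added just before the run. Burst was triggered with PMA (100 nM), and OCR was measured by extracellular flux analysis; n = 6.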

[11] = tested on: bone marrow derived macrophages; experiment: Intracellular cytokines and iNOS in bone marrow derived macrophages; assay type: cell-based, mouse
In short: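 Mouse bone-marrow progenitors from femur and tibia were matured in DMEM with 10% FBS and 20% L929-conditioned medium. Macrophages were stimulated 6 h with LPS (100 ng/mL) + IFNγ (20 ng/mL), with GolgiStop and increasing test-compound concentrations. Cells were stained with Live/Dead Aqua, fixed and permeabilised, and stained for TNFα, IL-6 and iNOS before flow cytometry; 2 independent experiments.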

[12] = tested on: HCT116 cells; experiment: Colony formation; assay type: cell-based, human; details: increasing doses
[13] = tested on: HCT116 and HepG2 cells; experiment: NADPH pools and NADP+/NADPH ratio in HCT116 and HepG2 cells; assay type: cell-based, human
In short: (§3)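 Adherent HepG2 or HCT116 cells were grown to 80% confluency in 6-well plates, then given fresh medium containing the test compound over a dose range. They were incubated 2 h at 37 °C, 5% CO2. Metabolites were extracted ~30 min at −20 °C, scraped and centrifuged (15 min, 16,000 rpm, 4 °C). Supernatants were analysed by LC-MS for 6-pg, NADPH and NADP+ (n = 3).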

[14] = tested on: T cell lineages; experiment: LC-MS quantification of NADPH and NADP+ pools, T cell lineages; assay type: cell-based
In short: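 Suspension T cells (2×10^6 in 1 mL medium, 12-well plates) were incubated with the test compound. Metabolites were acid-extracted 5 min on ice and neutralised with NH4HCO3. After centrifugation (15 min, 16,000 rpm, 4 °C), supernatants were analysed for NADPH and NADP+ by LC-MS.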

[15] = tested on: G6PD in active mouse CD8+ and CD4+ T cells; experiment: NADPH labeling, NADPH, NADP+ and 6-pg levels in active T cells; assay type: cell-based
In short: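 Active CD8+ T cells (day 4–5 post-activation), including cells from G6PD-Tg mice and littermate controls, were treated 2 h with increasing test-compound doses, with a [1-2H]-glucose tracer for labeling. For reversibility, cells were pretreated 2 h, then moved to final media for 2 h. For absolute quantification, extracts were spiked with NADP+ or NADPH standards, and packed cell volume was taken as 1.5 µL per 2 × 10^6 cells. Analysis was by LC-MS, n = 3, two-tailed unpaired t-test.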

[16] = tested on: RBC = red blood cells (mouse); experiment: LC-MS quantification of NADPH pools, RBCs; assay type: cell-based
In short: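 Mouse blood was collected by cardiac puncture into heparin. Serum and buffy coat were removed after a 500 rpm spin at 4 °C, and cells were washed three times in PBS and used immediately in RPMI. Red cells (2×10^6 in 1 mL, 12-well plates) were incubated with the test compound, acid-extracted, neutralised with NH4HCO3, and analysed for NADPH by LC-MS.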

[17] = tested on: active CD8+ T cells; experiment: Intracellular cytokines in active CD8+ T cells; assay type: cell-based, mouse; details: PMA + IO, increasing doses
In short: as §2

[18] = tested on: CD8+ T cells; experiment: CD8+ T cell viability; assay type: cell-based, mouse
[19] = molecular target: G6PD in HepG2 lysates (Homo sapiens, UniProt P11413); experiment: Cellular thermal shift assay; assay type: binding; details: 50 μM, up to 56 °C
In short: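 Lysates took test compound or DMSO for 30 min on ice, then were heated 3 min at 47, 50, 53 or 56 °C. After 3 min cooling at room temperature, insoluble material was spun out (17,000 g, 20 min). G6PD signal is expressed relative to the DMSO control.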

[20] = tested on: G6PD cellular activity in HCT116 cells; experiment: NADPH active hydride 2H-labeling from [1-2H]-glucose in HCT116 cells; assay type: cell-based, human
In short: as §1

[21] = tested on: oxPPP flux in active CD8+ T cells; experiment: Absolute oxPPP flux by 14CO2 emission; assay type: cell-based, mouse; details: 10 μM, 4 h
In short: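 Active mouse CD8+ T cells were used at day 4 post plate-bound anti-CD3/anti-CD28 stimulation, cultured with IL-2. Three million cells were incubated 4 h in a sealed flask with 0.1% DMSO or 10 μM test compound. Released 14CO2 was trapped in 10 M KOH, the reaction was stopped with 1 M HCl, and radioactivity was counted by scintillation. Flux (fmol h-1 cell-1) was normalised to cell number, labeling time and tracer fraction; mean ± SD, n = 5.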

[22] = tested on: mouse bone-marrow derived macrophages; experiment: LC-MS quantification of NADPH pools, macrophages; assay type: cell-based
[23] = tested on: CD4+ T cells; experiment: CD4+ T cell proliferation by CFSE dilution; assay type: cell-based, mouse; details: day 3 post-activation
In short: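 In a Treg suppression set-up, mouse Tconv cells were labeled with CFSE and Treg cells with CellTrace Violet. Tconv cells were stimulated with irradiated antigen-presenting cells plus CD3ε mAb (1 µg/mL). After 72 h, proliferation was read by flow cytometry as dye dilution.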

[24] = tested on: CD4+ T cells (Foxp3+ iTreg); experiment: Foxp3+ iTreg formation and proliferation; assay type: cell-based, mouse; details: CD3/CD28 stimulation in the presence of TGF-β
[25] = tested on: G6PD cellular activity in HCT116-mPgd cells; experiment: 6-pg levels in HCT116-mPgd cells; assay type: cell-based, human; details: dose response, compared with DHEA
[26] = tested on: CD8+ T cells; experiment: Untargeted metabolomics on CD8+ T cells; assay type: cell-based, mouse; details: active CD8+ T cells, 2 h
In short: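 Active mouse CD8+ T cells were treated 2 h with the test compound. Water-soluble metabolites were extracted and profiled by LC-MS; mean, n = 3. Metabolites with fold-change > 4 were flagged.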

[27] = tested on: mouse naïve CD8+ T cells stimulated by CD3/CD28 + IL-2; experiment: T cell activation markers; assay type: cell-based; details: increasing concentrations
In short: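 Naïve CD8+ T cells were isolated from mouse spleens as strained single-cell suspensions in PBS with 0.5% BSA and 2 mM EDTA. Cells were rested with IL-7 (50 U/mL) or stimulated 48 h on plate-bound anti-CD3 (10 µg/ml) plus anti-CD28 (5 µg/ml) in RPMI with 100 μM alanine and IL-2 (100 U/mL), with increasing test compound. Read-outs were Live/Dead Aqua viability, surface CD69 and CD25, and FSC-A size. Two independent experiments were run.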

[28] = tested on: G6PD cellular activity in HepG2 cells; experiment: 6-pg levels in HepG2 cells; assay type: cell-based, human
In short: as §3

Sequence of recombinant human G6PD (P11413 28-515): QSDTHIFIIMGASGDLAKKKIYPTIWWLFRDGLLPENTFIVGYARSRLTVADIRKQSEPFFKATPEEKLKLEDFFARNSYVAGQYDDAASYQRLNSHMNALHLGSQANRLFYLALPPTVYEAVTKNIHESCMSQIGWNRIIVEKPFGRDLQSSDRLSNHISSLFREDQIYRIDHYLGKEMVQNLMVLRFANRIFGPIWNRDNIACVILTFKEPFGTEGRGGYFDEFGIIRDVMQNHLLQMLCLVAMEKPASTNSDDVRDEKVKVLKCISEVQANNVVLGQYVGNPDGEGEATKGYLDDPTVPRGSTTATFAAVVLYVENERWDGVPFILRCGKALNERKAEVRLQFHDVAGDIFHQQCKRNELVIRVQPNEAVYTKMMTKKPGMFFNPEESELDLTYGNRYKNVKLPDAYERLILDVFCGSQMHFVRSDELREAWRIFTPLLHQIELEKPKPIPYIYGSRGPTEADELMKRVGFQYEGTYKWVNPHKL
Sequence of G6PD in HepG2 lysates (P11413 whole entry): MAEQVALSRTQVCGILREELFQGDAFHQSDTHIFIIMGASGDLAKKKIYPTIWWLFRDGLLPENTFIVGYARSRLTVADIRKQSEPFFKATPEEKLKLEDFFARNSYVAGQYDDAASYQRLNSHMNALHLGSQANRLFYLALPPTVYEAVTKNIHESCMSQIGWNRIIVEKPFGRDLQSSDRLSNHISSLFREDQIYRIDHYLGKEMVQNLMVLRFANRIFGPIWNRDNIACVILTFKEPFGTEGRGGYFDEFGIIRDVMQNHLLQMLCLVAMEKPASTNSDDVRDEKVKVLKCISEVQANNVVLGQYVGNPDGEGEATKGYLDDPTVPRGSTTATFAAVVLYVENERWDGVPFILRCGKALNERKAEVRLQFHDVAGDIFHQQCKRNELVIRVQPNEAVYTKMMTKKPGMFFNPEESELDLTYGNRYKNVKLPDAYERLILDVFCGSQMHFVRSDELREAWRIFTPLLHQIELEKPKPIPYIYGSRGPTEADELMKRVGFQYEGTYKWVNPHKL

in vitro activity against human G6PD [1]: lacked any activity
Structure (SMILES): CN(c1cccc(C#N)c1)c1ncc2c(n1)CCCC2=O [G6PDi-neg-ctrl, 3-[methyl(5-oxo-5,6,7,8-tetrahydroquinazolin-2-yl)amino]benzonitrile]

mode of binding to G6PD ([1]; in vitro dilution experiments and competition assays against both substrates): reversibly and non-competitively
thermal stabilization of G6PD [19]: significant thermal stabilization
IC50 ([28]; Homo sapiens, HepG2, read-out: IC50 for decrease in 6-pg levels): ~13 µM
Structure (SMILES): N#Cc1cc(Nc2ncc3c(n2)CCCCC3=O)cs1 [G6PDi-1, 4-([5-oxo-6H,7H,8H,9H-cyclohepta[d]pyrimidin-2-yl]amino)thiophene-2-carbonitrile]
fatty acid synthesis [2]: nearly completely ablated
dose-dependent decrease in 2H transfer to C16:0 [3]: dose-dependent decrease
reactive oxygen species (ROS) [4]: elevated
effect on NADPH [5]: did impact NADPH
off-target metabolic effects [6]: some potential off-target effects on purine nucleosides
activation-dependent proliferation [7]: minimal effect
IL-2 and TNF-α production [8]: blocked
oxidative burst (oxygen consumption rate) [9]: decreased
oxidative burst (oxygen consumption rate) [10]: decreased
LPS-induced pro-inflammatory cytokine production or iNOS upregulation [11]: did not decrease
colony formation [12]: dose-dependent decrease
NADPH pools ([13]; HCT116 and HepG2 cells): largely unperturbed
NADP+/NADPH ([13]; HCT116 cells, dose response): dose-dependent increase
decrease in NADPH [14]: greater than 10 fold
time to restoration of NADPH, NADP+ and 6-pg levels after removing the inhibitor ([15]; activated CD8+ T cells): ≤ 2 h
effect of G6PD overexpression on dose response of NADPH and NADP+ ([15]; active CD8+ T cells from G6PD-Tg mice vs littermate controls): markedly shifted the dose response
time to onset of effects on NADPH labeling and NADP+, NADPH and 6-pg levels ([15]; active CD8+ T cells, 50 μM): ≤ 10 min
NADPH and 6-pg levels ([15]; mouse CD8+ and CD4+ T cells day 4–5 post-activation): decreased
2H transfer from glucose to NADPH ([15]; mouse CD8+ and CD4+ T cells day 4–5 post-activation, 10 μM, [1-2H]-glucose): completely blocked
sensitivity of NADPH pools [16]: fairly sensitive
IFNγ and TNF-α production [17]: blocked
viability [18]: minimal effect
dose-dependent decrease in 2H transfer to NADPH's active hydride ([20]; dose response): dose-dependent decrease
absolute oxPPP flux [21]: blocked
effect on NADPH [22]: did not decrease
proliferation of CD4+ T cells [23]: minimal effect
formation and proliferation of Foxp3+ cells [24]: unaffected
suppression of 6-pg levels [25]: much more effectively suppressed
specificity of metabolic effects [26]: clean on-target activity
upregulation of activation markers and activation-dependent increase in cell size [27]: did not alter
dose-dependent decrease in 6-pg levels ([28]; HepG2 cells, dose response): dose-dependent decrease

in vitro activity against human G6PD [1]: low micromolar
Structure (SMILES): Cc1cccc(Nc2ncc3c(n2)CCCC3=O)c1 [G6PDi-precursor, 2-[(3-methylphenyl)amino]-5,6,7,8-tetrahydroquinazolin-5-one]

Structure (SMILES): OC[C@H]1O[C@@H](Oc2cc(O)cc(/C=C/c3ccc(O)cc3)c2)[C@H](O)[C@@H](O)[C@@H]1O [polydatin, reference compound]
effect on NADPH active hydride labeling ([20]; 50 μM, 2 h): failed to decrease
effect on 6-pg levels ([28]; HepG2 cells, 50 μM, 2 h): failed to decrease
